Measurements: ChEMBL document CHEMBL5032534, “COUPY Coumarins as Novel Mitochondria-Targeted Photodynamic Therapy Anticancer Agents” (J Med Chem, 2021)
Values belong to the molecule of their own block, whether it stands above or below them. The source made the active and inactive calls. The rule behind the calls is not given here.

Key:
[1] = Selectivity index, ratio of IC50 for cytotoxicity against BGM cells assessed as reduction in cell viability in dark to IC50 for cytotoxicity against human HeLA cells assessed as reduction in cell viability in dark; format: toxicity, cell-based; details: African green monkey (BGM cells), BGM cells versus HeLa cells, read-out: Ratio IC50
Outline: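 Selectivity factor is the dark IC50 in BGM normal renal cells over the dark IC50 in HeLa cells. Both come from the MTT phototoxicity procedure without irradiation.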

[2] = test system: HeLa; test: Induction of ROS generation in human HeLa cells at 5 uM incubated for 1 hr in dark followed by irradiation with visible light for 1 hr under normoxic condition in presence of Trolox by DCFH-DA staining based flow cytometric analysis; format: functional, cell-based; details: time 2.0 hrs
Outline: (§1)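 HeLa cells were seeded at 2 × 10^4/well for 24 h under 21% or 2% O2. They were co-treated with 5 μM compound plus a scavenger, which stayed present throughout: NAC 5 mM, NaN3 5 mM, mannitol 50 mM, tiron 5 mM, sodium pyruvate 10 mM or Trolox 0.1 mM. Cells were held 1 h dark, then 1 h under visible light, stained 30 min with 10 μM DCFH-DA, trypsinized and analysed by flow cytometry. At least two independent experiments, n = 3.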

[3] = test system: HeLa; test: Induction of ROS generation in human HeLa cells at 5 uM incubated for 1 hr in dark followed by irradiation with visible light for 1 hr under normoxic condition in presence of NaN3 by DCFH-DA staining based flow cytometric analysis; format: functional, cell-based; details: time 2.0 hrs; outline: as §1
[4] = test system: HeLa; test: Induction of mitochondrial membrane potential loss in human HeLa cells at 5 uM measured after 24 hrs by JC-1 dye-based flow cytometric analysis; format: functional, cell-based
Outline: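 HeLa cells were seeded at 1.5 × 10^5 in 12-well plates for 24 h and treated for 24 h. Vehicle control held 0.4% DMSO and antimycin A (50 μM) served as positive control. Cells were stained with JC-1 (1 μM, 20 min) and analysed by flow cytometry (10^4 events; ex 488 nm; green 530 nm and red 585 nm channels). At least two independent experiments.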

[5] = test system: HeLa; test: Induction of ROS generation in human HeLa cells assessed as increase in intracellular ROS level at 5 uM incubated for 1 hr in dark followed by irradiation with visible light for 1 hr under hypoxic condition by DCFH-DA staining based flow cytometric analysis; format: functional, cell-based; details: time 2.0 hrs; outline: as §1
[6] = Drug uptake in nucleolus of human HeLa cells assessed as drug accumulation at 1 uM measured after 30 mins by confocal microscopic analysis; format: ADME, subcellular; details: 0.5 h
Outline: (§2)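 HeLa cells in high-glucose DMEM with 10% fetal calf serum were seeded on glass-bottom dishes for 24 h, then loaded with compound for 30 min at 37 °C. They were washed three times with DPBS and kept in phenol-red-free low-glucose DMEM. Live cells were imaged by confocal microscopy at 37 °C with 5% CO2, excited at 561 nm, with emission collected from 570 to 670 nm.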

[7] = Induction of singlet oxygen generation in air-saturated DCM solution assessed as reduction in 1,3-diphenylisobenzofuran absorption irradiated with 505 nanometer green light by DPBF-based assay; format: functional
[8] = Drug uptake in mitochondria of human HeLa cells assessed as drug accumulation at 1 uM measured after 30 mins by confocal microscopic analysis; format: ADME; details: 0.5 h; outline: as §2
[9] = test system: HeLa; test: Induction of autophagy in human HeLa cells assessed as increase in MDC-positive autophagic vesicles at 5 uM preincubated for 30 mins followed by light irradiation for 1 hr and further incubated for 6 hrs in drug-free medium by MDC staining based confocal microscopic analysis; format: functional, cell-based; details: time 1.5 hrs
Outline: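 HeLa cells were seeded at 1.5 × 10^4 cells/cm2 in chamber slides and given 0.5 h compound incubation, then 1 h visible-light irradiation. Medium was replaced for a 6 h recovery. Cells were stained with monodansylcadaverine (0.05 mM in PBS, 10 min, 310 K) and imaged by confocal microscopy (ex 405 nm). Vacuoles were counted in at least 10 cells from two experiments. Controls were starvation in EBSS for 2 h and resveratrol 50 μM for 2 h.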

[10] = test system: HeLa; test: Effect on cell cycle distribution in human HeLa cells at 5 uM incubated for 30 mins in dark by RNase/propidium iodide staining based FACS analysis; format: functional
Outline: (§3)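 HeLa cells were seeded at 1.5 × 10^5/well and treated for 0.5 h, with or without 1 h visible-light irradiation, followed by 24 h recovery. Cells were fixed in ice-cold 70% ethanol for 1 h and stained with PI (40 μg/mL) plus RNase (1 μg/mL) for 30 min at 310 K. Analysis was by flow cytometry in the FL2-A channel. At least two independent experiments, n = 3.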

[11] = test system: HeLa; test: Induction of superoxide anion generation in human HeLa cells assessed as increase in DHE fluorescence at 5 uM incubated for 1 hr in dark followed by irradiation with visible light for 1 hr under hypoxic condition in presence of tiron by DHE staining based flow cytometric analysis; details: time 2.0 hrs
[12] = test system: HeLa; test: Induction of apoptosis in human HeLa cells assessed as increase in total apoptotic cells at 5 uM preincubated for 30 mins in dark followed by irradiation for 1 hr and measured after 24 hrs by Annexin V-FITC/ Propidium iodide staining based flow cytometry analysis; format: functional, cell-based; details: time 25.5 hrs
Outline: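 HeLa cells were seeded at 1.5 × 10^5/well overnight and treated for 0.5 h, with or without 1 h visible-light irradiation, followed by 24 h recovery. Cells were trypsinized, resuspended in binding buffer, labelled with FITC-Annexin V and propidium iodide for 15 min at room temperature in the dark, and analysed by flow cytometry. Cisplatin (30 μM) served as positive control.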

[13] = test system: HeLa; test: Induction of ROS generation in human HeLa cells at 5 uM incubated for 1 hr in dark followed by irradiation with visible light for 1 hr under hypoxic condition in presence of 5 mM NAC by DCFH-DA staining based flow cytometric analysis; format: functional, cell-based; details: time 2.0 hrs; outline: as §1
[14] = test system: HeLa; test: Effect on cell cycle distribution in human HeLa cells assessed as reduction in G1 phase population at 5 uM preincubated for 30 mins in dark followed by light irradiation for 1 hr by RNase/propidium iodide staining based FACS analysis; format: functional; details: time 1.5 hrs; outline: as §3
[15] = test system: HeLa; test: Induction of ROS generation in human HeLa cells at 5 uM incubated for 1 hr in dark followed by irradiation with visible light for 1 hr under normoxic condition in presence of 5 mM NAC by DCFH-DA staining based flow cytometric analysis; format: functional, cell-based; details: time 2.0 hrs; outline: as §1
[16] = Phototoxicity index, ratio of IC50 for cytotoxicity against human HeLa cells assessed as reduction in cell viability in dark under hypoxic condition to IC50 for phototoxicity against human HeLa cells upon LED light irradiation under hypoxic condition; format: toxicity, cell-based
Outline: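 Phototoxic index is the dark IC50 over the irradiated IC50 in HeLa cells. Both come from the MTT schedule of 1 h dark incubation plus 1 h visible-LED irradiation, then recovery in drug-free medium, run under 21% or 2% O2 as stated in the line.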

[17] = test system: HeLa; test: Induction of autophagy in human HeLa cells […] pretreated with wortmannin for 1 hr followed by irradiation schedule for 1 hr by MDC staining based confocal microscopic analysis; format: functional
[18] = Drug uptake in human HeLa cells at 1 uM incubated for 30 mins by confocal microscopic analysis; format: ADME, cell-based; details: 0.5 h; outline: as §2
[19] = Selectivity index, ratio of IC50 for cytotoxicity against CHO cells to IC50 for antiproliferative activity against A2780 cells; format: toxicity, cell-based; details: Chinese hamster (CHO cells); human (A2780 cells), CHO cells versus A2780 cells; read-out: Ratio IC50
Outline: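 Selectivity factor is the IC50 in CHO cells over the IC50 in A2780 cells. Both were measured after 48 h of continuous treatment by MTT.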

Compound: CN(C)c1ccc2c(c1)O/C(=C(/C#N)c1cc[n+](CC(F)(F)F)cc1)C=C2C(F)(F)F
selectivity ratio [1]: 1.9

Compound: CCN(CC)c1ccc2c(c1)O/C(=C(/C#N)c1cc[n+](CC(=O)NCCCNC(=O)OC(C)(C)C)cc1)C=C2C
selectivity ratio [1]: 2.7

Drug uptake [6]: Active
Drug uptake [8]: Active
Drug uptake [18]: Active
Compound: CCN(CC)c1ccc2c(c1)O/C(=C(/C#N)c1cc[n+](CC(F)(F)F)cc1)C=C2C
Activity [2]: inactive
Activity [3]: inactive
Activity [4]: inactive
Activity [5]: inactive
Activity [7]: Active
Activity [9]: inactive
Activity [10]: inactive
Activity [11]: Active
Activity [12]: Active
Activity [13]: inactive
Activity [14]: Active
Activity [15]: inactive
selectivity ratio [1]: 4.3
Ratio IC50 [16]: 4.7
Activity [17]: Active

Compound: CN(C)c1ccc2c(c1)O/C(=C(/C#N)c1cc[n+](C)cc1)C=C2C(F)(F)F
selectivity ratio [19]: > 5.1

Compound: CN(C)c1ccc2c(c1)O/C(=C(/C#N)c1cc[n+](C)cn1)C=C2C(F)(F)F
selectivity ratio [1]: 4.2
